Data set [1] concerns Influenza A virus. The experiment in a line: Antiviral activity against Influenza A virus (A/Duck/Guangdong/674/2014 (H5N6)) group-2 infected in chicken embryo fibroblast assessed as reduction in viral infection preincubated for 1 hrs followed by fibroblast infection and measured after 72 hrs by hemagglutination titre method. The class given is functional, organism-based.
For data set [2], the system named is Influenza A virus. The experiment in a line: Antiviral activity against Influenza A virus (A/goose/Guangdong/SH7/2013(H5N1)) group-1 infected in chicken embryo fibroblast assessed as reduction in viral infection preincubated for 1 hrs followed by fibroblast infection and measured after 72 hrs by hemagglutination titre method. The class given is functional, organism-based.

The nature of data set [3]: Cytotoxicity against chicken embryo fibroblast assessed as reduction in cell viability after 48 hrs by CCK8 assay. The note with it: chicken embryo fibroblasts. Also on record: species or system Gallus gallus. An outline of the steps:
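Chicken embryo fibroblasts (1×10^5 cells/mL) were cultured 24 h at 37°C, 5% CO2, washed with serum-free DMEM, then exposed to 2-fold serial compound dilutions in 1% FBS DMEM for 48 h. CCK-8 in 1% FBS DMEM was added for 90 min and absorbance read at 450 nm. CC50 was obtained by curve fitting. Blank and cell controls were included.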

Data set [4] deals with Influenza A virus. Briefly: Antiviral activity against Influenza A virus (A/chicken/Hebei/LZF/ 2014(H5N2)) group-2 infected in chicken embryo fibroblast assessed as reduction in viral infection preincubated for 1 hrs followed by fibroblast infection and measured after 72 hrs by hemagglutination titre method. The class given is functional, organism-based.
For data set [5], the system named is Influenza A virus. Briefly: Antiviral activity against Influenza A virus (A/goose/Jiangsu/1306/2014 (H5N8)) group-1 infected in chicken embryo fibroblast assessed as reduction in viral infection preincubated for 1 hrs followed by fibroblast infection and measured after 72 hrs by hemagglutination titre method. The class given is functional, organism-based.

A value given as a limit tells only on which side of the number the result lay.

What is called IC50 is the point on the concentration scale where inhibition reaches its midpoint. As usually defined, the CC50 is the concentration giving 50% cytotoxicity. As to `CCC(CC)O[C@@H]1C=C(C(=O)O)C[C@H](NC(=O)/C=C/c2ccccc2)[C@H]1NC(C)=O`, the 50% inhibitory concentration (IC50) is above 10 µM with Influenza A virus [1], above 10 µM with Influenza A virus [2], above 10 µM in the data set with Influenza A virus [4] and 5.32 µM in the data set with Influenza A virus [5]. Besides, in data set [3], the CC50 at 48 h is above 200 µM.
As to `CCC(CC)O[C@@H]1C=C(C(=O)O)C[C@H](NCc2ccc(C#N)cc2)[C@H]1NC(C)=O`, the IC50 in the data set with Influenza A virus [1] was above 10 µM; with Influenza A virus [2], above 10 µM; in the data set with Influenza A virus [5], 0.68 µM. The half-maximal cytotoxic concentration (CC50) at 48 h in data set [3] is above 200 µM.
For `CCC(CC)O[C@@H]1C=C(C(=O)O)C[C@H](NCc2ncc(-c3ccccc3)s2)[C@H]1NC(C)=O`, the 50% inhibitory concentration (IC50) is 4.29 µM in the data set on Influenza A virus [1], above 10 µM in the data set with Influenza A virus [2], 0.41 µM in the data set with Influenza A virus [4] and 0.49 µM with Influenza A virus [5]. In addition, the CC50 at 48 h in data set [3] was above 200 µM.
For `CCC(CC)O[C@@H]1C=C(C(=O)O)C[C@H](NS(=O)(=O)c2ccc(Cl)cc2)[C@H]1NC(C)=O`, in that order: above 10 µM, above 10 µM, above 10 µM, 4.76 µM and above 200 µM.
For `CCC(CC)O[C@@H]1C=C(C(=O)O)C[C@H](NCc2ccc(F)cc2)[C@H]1NC(C)=O`, in that order: 4.57 µM, above 10 µM, 0.11 µM, 0.52 µM and above 200 µM.
For the molecule `CCC(CC)O[C@@H]1C=C(C(=O)O)C[C@H](NCc2cccc(-c3ccsc3)c2)[C@H]1NC(C)=O`, the IC50 is 2.62 µM with Influenza A virus [1], 0.07 µM with Influenza A virus [4] and 0.056 µM in the data set with Influenza A virus [5]. Also, the CC50 at 48 h in data set [3] is above 200 µM.
Take `CCC(CC)O[C@@H]1C=C(C(=O)O)C[C@H](NCc2ccc(Br)cc2)[C@H]1NC(C)=O`: the half-maximal inhibitory concentration (IC50) was determined as 1.99 µM in the data set on Influenza A virus [1], 2.53 µM in the data set with Influenza A virus [2] and 0.11 µM in the data set with Influenza A virus [4]. The CC50 at 48 h in data set [3] is above 200 µM.
As to `CCC(CC)O[C@@H]1C=C(C(=O)O)C[C@H](NC/C=C/c2ccc(N(C)C)cc2)[C@H]1NC(C)=O`, the IC50 in the data set with Influenza A virus [1] is 2.78 µM; in the data set with Influenza A virus [2] it was 1.29 µM; in the data set with Influenza A virus [4], 0.065 µM; in the data set with Influenza A virus [5] it was 0.88 µM. Further, the CC50 at 48 h in data set [3] was above 200 µM.
For `CCC(CC)O[C@@H]1C=C(C(=O)O)C[C@H](NC(=O)/C=C/c2ccc(C)cc2)[C@H]1NC(C)=O`, in that order: above 10 µM, above 10 µM, above 10 µM, 4.76 µM and above 200 µM.
With `CCC(CC)O[C@@H]1C=C(C(=O)O)C[C@H](NS(=O)(=O)c2ccc(C(C)(C)C)cc2)[C@H]1NC(C)=O`, the IC50 in the data set with Influenza A virus [1], in the data set on Influenza A virus [2] and in the data set with Influenza A virus [4] was above 10 µM throughout. Also, the CC50 at 48 h in data set [3] is above 200 µM.
Take `CCC(CC)O[C@@H]1C=C(C(=O)O)C[C@H](NS(=O)(=O)c2ccc3ccccc3c2)[C@H]1NC(C)=O`: the IC50 in the data set on Influenza A virus [1] is above 10 µM; in the data set with Influenza A virus [2], above 10 µM; in the data set on Influenza A virus [4], above 10 µM; with Influenza A virus [5], 3.23 µM. Further, in data set [3], the half-maximal cytotoxic concentration (CC50) at 48 h was above 200 µM.
Regarding `CCC(CC)O[C@@H]1C=C(C(=O)O)C[C@H](NCc2cccc(F)c2)[C@H]1NC(C)=O`, the IC50 was 3.87 µM in the data set on Influenza A virus [1], above 10 µM with Influenza A virus [2], 0.14 µM in the data set on Influenza A virus [4] and 0.49 µM in the data set on Influenza A virus [5]. In data set [3], the CC50 at 48 h was above 200 µM.
For `CCC(CC)O[C@@H]1C=C(C(=O)O)C[C@H](NS(=O)(=O)c2ccc(-c3ccccc3)cc2)[C@H]1NC(C)=O`, in that order: above 10 µM, above 10 µM, above 10 µM, 6.79 µM and above 200 µM.
For `CCC(CC)O[C@@H]1C=C(C(=O)O)C[C@H](NCc2ccc([N+](=O)[O-])cc2)[C@H]1NC(C)=O`, in that order: 2.16 µM, above 10 µM, 0.21 µM, 0.42 µM and above 200 µM.
For `CCC(CC)O[C@@H]1C=C(C(=O)O)C[C@H](NC(=O)/C=C/c2ccc(OC)cc2)[C@H]1NC(C)=O`, in that order: above 10 µM, above 10 µM, above 10 µM, 8.48 µM and above 200 µM.
Consider `CCC(CC)O[C@@H]1C=C(C(=O)O)C[C@H](NCc2ccsc2)[C@H]1NC(C)=O`, for which the 50% inhibitory concentration (IC50) was 3.58 µM in the data set on Influenza A virus [1], above 10 µM with Influenza A virus [2], 0.13 µM in the data set with Influenza A virus [4] and 0.081 µM with Influenza A virus [5]. Moreover, the CC50 at 48 h in data set [3] is above 200 µM.
Take `CCC(CC)O[C@@H]1C=C(C(=O)O)C[C@H](NC/C=C/c2ccc(OC)cc2)[C@H]1NC(C)=O`: the IC50 with Influenza A virus [1] came to 4.07 µM; in the data set with Influenza A virus [2], 7.56 µM; in the data set with Influenza A virus [4], 0.21 µM; with Influenza A virus [5], 0.64 µM. Also, in data set [3], the CC50 at 48 h was above 200 µM.
For `CCC(CC)O[C@@H]1C=C(C(=O)O)C[C@H](NCc2ccc(-c3cccs3)s2)[C@H]1NC(C)=O`, in that order: 7.12 µM, above 10 µM, 0.083 µM, 0.072 µM and above 200 µM.
Turning to `CCC(CC)O[C@@H]1C=C(C(=O)O)C[C@H](NCc2cccc([N+](=O)[O-])c2)[C@H]1NC(C)=O`, the concentration for half-maximal inhibition (IC50) with Influenza A virus [1] is 2.16 µM; in the data set with Influenza A virus [2], above 10 µM; in the data set on Influenza A virus [4] it was 0.24 µM; in the data set with Influenza A virus [5] it was 0.7 µM. In data set [3], the half-maximal cytotoxic concentration (CC50) at 48 h was above 200 µM.
For `CCC(CC)O[C@@H]1C=C(C(=O)O)C[C@H](NS(=O)(=O)c2ccc(F)cc2)[C@H]1NC(C)=O`, the half-maximal inhibitory concentration (IC50) was above 10 µM in the data set on Influenza A virus [1], above 10 µM with Influenza A virus [2], above 10 µM in the data set with Influenza A virus [4] and 4.25 µM in the data set with Influenza A virus [5]. Besides, in data set [3], the CC50 at 48 h is above 200 µM.
On to `CCC(CC)O[C@@H]1C=C(C(=O)O)C[C@H](NC(=O)/C=C/c2cccc(C)c2)[C@H]1NC(C)=O`, for which the IC50 with Influenza A virus [1] is above 10 µM; in the data set with Influenza A virus [2], above 10 µM; in the data set on Influenza A virus [4], above 10 µM; in the data set on Influenza A virus [5], 4.37 µM. Besides, in data set [3], the CC50 at 48 h is above 200 µM.
In the case of `CCC(CC)O[C@@H]1C=C(C(=O)O)C[C@H](NC(=O)c2ccc(-c3ccccc3)cc2)[C@H]1NC(C)=O`, the IC50 was above 10 µM in the data set on Influenza A virus [1], above 10 µM in the data set on Influenza A virus [2], above 10 µM in the data set with Influenza A virus [4] and 3.54 µM in the data set on Influenza A virus [5]. For the same molecule, in data set [3], the CC50 at 48 h is above 200 µM.
`CCC(CC)O[C@@H]1C=C(C(=O)O)C[C@H](NS(=O)(=O)c2ccccc2)[C@H]1NC(C)=O`: the IC50 in the data set with Influenza A virus [1] is above 10 µM; with Influenza A virus [2], above 10 µM; in the data set on Influenza A virus [4] it was above 10 µM; in the data set on Influenza A virus [5], 4.82 µM. The CC50 at 48 h in data set [3] was above 200 µM.
On to `CCC(CC)O[C@@H]1C=C(C(=O)O)C[C@H](NC(=O)c2ccccc2)[C@H]1NC(C)=O`, for which the 50% inhibitory concentration (IC50) in the data set with Influenza A virus [1], with Influenza A virus [2], with Influenza A virus [4] and in the data set with Influenza A virus [5] was above 10 µM in each case. In addition, in data set [3], the cytotoxic concentration (CC50) at 48 h is above 200 µM.
With `CCC(CC)O[C@@H]1C=C(C(=O)O)C[C@H](N(Cc2ccsc2)Cc2ccsc2)[C@H]1NC(C)=O`, the IC50 with Influenza A virus [1] was 3.03 µM; in the data set with Influenza A virus [2], above 10 µM; with Influenza A virus [4], 0.15 µM; in the data set on Influenza A virus [5], 0.88 µM. Besides, the CC50 at 48 h in data set [3] is above 200 µM.
As to `CCC(CC)O[C@@H]1C=C(C(=O)O)C[C@H](NS(=O)(=O)c2ccc(-c3cccs3)cc2)[C@H]1NC(C)=O`, the IC50 came to 2.39 µM in the data set on Influenza A virus [1], 0.29 µM in the data set on Influenza A virus [2], 0.079 µM in the data set with Influenza A virus [4] and 0.053 µM with Influenza A virus [5]. Besides, the cytotoxic concentration (CC50) at 48 h in data set [3] is above 200 µM.
For `CCC(CC)O[C@@H]1C=C(C(=O)O)C[C@H](NC(=O)/C=C/c2ccc(F)cc2)[C@H]1NC(C)=O`, in that order: above 10 µM, above 10 µM, above 10 µM, 5.16 µM and above 200 µM.
As for `CCC(CC)O[C@@H]1C=C(C(=O)O)C[C@H](NCc2cccc(C(F)(F)F)c2)[C@H]1NC(C)=O`, the IC50 was 3.17 µM in the data set on Influenza A virus [1], above 10 µM in the data set with Influenza A virus [2], 0.34 µM with Influenza A virus [4] and 0.75 µM with Influenza A virus [5]. Besides, the CC50 at 48 h in data set [3] is above 200 µM.
As to `CCC(CC)O[C@@H]1C=C(C(=O)O)C[C@H](NS(=O)(=O)c2ccc(C)cc2)[C@H]1NC(C)=O`, the half-maximal inhibitory concentration (IC50) in the data set with Influenza A virus [1] was above 10 µM; with Influenza A virus [2] it was above 10 µM; in the data set on Influenza A virus [4], above 10 µM; in the data set with Influenza A virus [5], 3.12 µM. Moreover, in data set [3], the CC50 at 48 h was above 200 µM.
`NC(=O)c1ncn([C@@H]2O[C@H](CO)[C@@H](O)[C@H]2O)n1` [RIBAVIRIN]: the IC50 was 6.68 µM in the data set on Influenza A virus [1], 4.01 µM in the data set on Influenza A virus [2], above 10 µM in the data set with Influenza A virus [4] and 1.96 µM in the data set with Influenza A virus [5]. Besides, in data set [3], the cytotoxic concentration (CC50) at 48 h is above 200 µM.

Values taken from ChEMBL document CHEMBL4765273 (Eur J Med Chem, 2020).
